Experimental data reported in paper PMC2659690 (Molecular Pharmaceutics, 2008).
Where a SMILES comes first, the peptide text is derived from it. [ ]: non-standard residue; d: D form. Sar = CNCC(=O)O

What was measured:
[1] = test system: Capan-2 cells; test: Cell proliferation; assay type: cell-based; conditions: Homo sapiens, Capan-2, pH 6, read-out: GI50 Capan-2
Procedure, shortened: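 Capan-2 cells (passages 50-54) in antibiotic-free RPMI-1640 plus 10% FBS were plated at 125,000 per well and allowed 24 h to attach. After a rinse with pH 6.0 uptake buffer, they received test compound in the same buffer (twofold series, 4 to 0.25 mmol/L; buffer-only wells as 100% viability) for 4 h at 37 °C. Two washes and 24 h recovery in medium followed.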

[2] = test system: Caco-2 cell homogenates; test: Enzymatic stability in Caco-2 cell homogenate; assay type: in vitro ADME, human; conditions: 500 μg/mL protein, 37 °C, mean ± SD, n = 3
[3] = target: T1, thymidine phosphorylase (Homo sapiens, UniProt P19971); test: Resistance to metabolism by thymidine phosphorylase; assay type: in vitro ADME; conditions: 200 μM substrate, TP 2.0 ng/μL, phosphate buffer pH 7.0, 37 °C; mean ± SD, n = 3
T1 sequence (P19971 11-482): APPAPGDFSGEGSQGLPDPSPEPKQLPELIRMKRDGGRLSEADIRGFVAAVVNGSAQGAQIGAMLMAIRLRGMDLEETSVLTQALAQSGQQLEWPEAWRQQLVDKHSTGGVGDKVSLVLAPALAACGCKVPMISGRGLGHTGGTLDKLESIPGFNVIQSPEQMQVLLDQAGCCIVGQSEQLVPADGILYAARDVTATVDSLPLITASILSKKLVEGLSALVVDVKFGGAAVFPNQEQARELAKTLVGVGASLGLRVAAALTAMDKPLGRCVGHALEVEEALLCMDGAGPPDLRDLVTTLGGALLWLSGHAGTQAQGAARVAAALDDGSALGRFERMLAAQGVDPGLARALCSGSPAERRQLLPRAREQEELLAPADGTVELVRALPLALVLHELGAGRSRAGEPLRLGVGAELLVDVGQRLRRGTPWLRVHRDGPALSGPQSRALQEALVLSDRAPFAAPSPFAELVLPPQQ

[4] = test system: Capan-2 cell homogenates; test: Enzymatic stability in Capan-2 cell homogenate; assay type: in vitro ADME, human; conditions: 500 μg/mL protein, 37 °C, mean ± SD, n = 3
[5] = target: T2, PEPT1 (Homo sapiens, UniProt P46059); test: [3H]Gly-Sar uptake inhibition in Capan-2 cells; assay type: cell-based
T2 sequence (P46059 1-708): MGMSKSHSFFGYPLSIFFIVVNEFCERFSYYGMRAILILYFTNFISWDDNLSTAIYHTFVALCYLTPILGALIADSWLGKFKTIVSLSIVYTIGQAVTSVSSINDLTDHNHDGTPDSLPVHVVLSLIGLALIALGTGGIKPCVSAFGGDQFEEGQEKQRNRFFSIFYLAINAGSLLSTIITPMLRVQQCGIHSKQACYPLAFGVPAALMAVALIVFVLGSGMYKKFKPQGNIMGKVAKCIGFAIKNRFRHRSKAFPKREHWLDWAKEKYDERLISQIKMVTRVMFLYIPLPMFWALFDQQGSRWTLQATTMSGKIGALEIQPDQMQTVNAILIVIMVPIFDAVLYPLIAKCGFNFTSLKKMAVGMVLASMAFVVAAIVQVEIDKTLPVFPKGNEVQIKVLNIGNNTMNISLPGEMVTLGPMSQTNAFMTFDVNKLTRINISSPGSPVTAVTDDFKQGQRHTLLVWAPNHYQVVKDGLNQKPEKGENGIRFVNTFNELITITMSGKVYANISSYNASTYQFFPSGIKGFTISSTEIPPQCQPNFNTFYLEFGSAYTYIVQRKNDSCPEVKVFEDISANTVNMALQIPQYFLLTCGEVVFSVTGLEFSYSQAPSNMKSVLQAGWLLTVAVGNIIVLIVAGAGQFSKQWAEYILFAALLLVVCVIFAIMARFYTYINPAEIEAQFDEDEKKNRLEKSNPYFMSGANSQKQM

[6] = target: T2, PEPT1; test: [3H]Gly-Sar uptake inhibition in Caco-2 cells; assay type: cell-based
[7] = Stability in human plasma; assay type: in vitro ADME; conditions: undiluted human plasma, 37 °C; mean ± SD, n = 3
[8] = target: T2, PEPT1; test: [3H]Gly-Sar uptake inhibition in AsPC-1 cells; assay type: cell-based
[9] = test system: AsPC-1 cell homogenates; test: Enzymatic stability in AsPC-1 cell homogenate; assay type: in vitro ADME, human; conditions: 500 μg/mL protein, 37 °C, mean ± SD, n = 3
[10] = Chemical stability; assay type: physicochemical; conditions: pH 7.4 phosphate buffer, 37 °C; mean ± SD, n = 3
[11] = test system: AsPC-1 cells; test: Cell proliferation; assay type: cell-based; conditions: Homo sapiens, ASPC1, pH 6, read-out: GI50 AsPC-1
Procedure, shortened: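 AsPC-1 cells (passages 63-65) were grown antibiotic-free in RPMI-1640 with 10% FBS, seeded at 125,000 cells/well and left 24 h. They were washed with pH 6.0 uptake buffer and exposed 2 h at 37 °C to test compound (2-fold dilutions, 4 to 0.25 mmol/L, in that buffer); buffer alone served as 100% viability. Cells were washed twice and recovered 24 h in medium.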

[12] = Apical-to-basolateral permeability across Caco-2 monolayers; assay type: in vitro ADME; conditions: human
[13] = test system: Capan-2 cell monolayers; test: Apical-to-basolateral permeability across Capan-2 monolayers; assay type: in vitro ADME, human; conditions: 1 mM verapamil (efflux pump inhibitor); data not shown
[14] = read-out: IC50 [3H]Gly-Sar uptake inhibition Capan-2, Capan-2 cells, 10 μmol/L Gly-Sar, 30 min, mean ± SD, n = 3
[15] = read-out: IC50 [3H]Gly-Sar uptake inhibition Caco-2, Caco-2 cells, 10 μmol/L Gly-Sar, 30 min, mean ± SD, n = 3
[16] = read-out: IC50 [3H]Gly-Sar uptake inhibition AsPC-1, AsPC-1 cells, 10 μmol/L Gly-Sar, 30 min, mean ± SD, n = 3

Row | Compound | t1/2 cell homogenates Caco-2 [2] [min] | t1/2 in the presence of thymidine phosphorylase [3] [min] | t1/2 cell homogenates Capan-2 [4] [min] | IC50 [5, 14] [µM] | IC50 [6, 15] [µM] | t1/2 human plasma [7] [min] | IC50 [8, 16] [µM] | t1/2 cell homogenates AsPC-1 [9] [min] | t1/2 buffer pH 7.4 [10] [min] | IC50 [5] [µM] | IC50 [6] [µM] | GI50 [11] [µM] | Papp at 2 h, 0.1 mM [12] [×10⁻⁶ cm/s] | IC50 [8] [µM] | effect of verapamil on permeability in Capan-2 cells [13] | GI50 [1] [µM]
1 | NCC(=O)N1CCC[C@H]1C(=O)O [glycylproline (Gly-Pro), glycylproline] (H-Gly-Pro-OH) |  |  |  |  |  |  |  |  |  |  |  |  |  |  |  | 29500 ± 6500
2 | CN(CC(=O)O)C(=O)CN [glycylsarcosine (Gly-Sar), glycylsarcosine] (H-Gly-[Sar]-OH) |  |  |  |  |  |  |  |  |  |  |  |  |  |  |  | 25700 ± 8100
3 | N[C@@H](Cc1ccccc1)C(=O)OC[C@H]1O[C@@H](n2cc(F)c(=O)[nH]c2=O)C[C@@H]1O [5′-L-phenylalanyl-floxuridine] | 11.1 ± 9.9 | >500 | 3.0 ± 0.1 | 3710 ± 2130 | 1990 ± 820 | 62.8 ± 0.8 | 1970 ± 90 | 11.8 ± 1.7 | 187.0 ± 19.0 |  |  |  |  |  |  | 
4 | 5′-L-Valyl-L-phenylalanyl-floxuridine | 57.6 ± 9.3 | >500 | 56.2 ± 12.8 | 460 ± 20 | 2880 ± 10 | 76.0 ± 14.1 | 1030 ± 80 | 51.6 ± 4.2 | 104.7 ± 7.0 |  |  |  |  |  |  | 
5 | CC[C@H](C)[C@H](N)C(=O)NCC(=O)OC[C@H]1O[C@@H](n2cc(F)c(=O)[nH]c2=O)C[C@@H]1O [5′-L-isoleucyl-L-glycyl-floxuridine, 5′-L-Isoleucyl-L-glycyl-floxuridine] | 20.5 ± 1.1 | 223 ± 54 | 18.7 ± 1.4 | 440 ± 20 | 390 ± 10 | 9.5 ± 0.5 | 290 | 25.1 ± 5.8 | 33.5 ± 2.4 |  |  |  |  |  |  | 
6 | CC[C@H](C)[C@H](N)C(=O)OC[C@H]1O[C@@H](n2cc(F)c(=O)[nH]c2=O)C[C@@H]1O [5′-L-isoleucyl-floxuridine] | 192.3 ± 31.8 | >500 | 139.9 ± 15.3 | 2380 ± 120 | 720 ± 30 | 271.4 ± 3.2 | 4120 ± 1750 | 198.0 ± 70.2 | 1194.5 ± 660.6 |  |  |  |  |  |  | 
7 | N[C@@H](Cc1ccccc1)C(=O)N[C@@H](Cc1ccc(O)cc1)C(=O)OC[C@H]1O[C@@H](n2cc(F)c(=O)[nH]c2=O)C[C@@H]1O [5′-L-phenylalanyl-L-tyrosyl-floxuridine, 5′-L-Phenylalanyl-L-tyrosyl-floxuridine] | 103.8 ± 55.5 | >500 | 42.8 ± 0.0 | 1200 ± 160 | 660 ± 250 | 80.6 ± 3.7 | 610 ± 180 | 59.7 ± 1.4 | 233.9 ± 6.6 |  |  |  |  |  | not affected | 

Second part, led by results:

Row | t1/2 cell homogenates Caco-2 [2] [min] | t1/2 in the presence of thymidine phosphorylase [3] [min] | t1/2 cell homogenates Capan-2 [4] [min] | IC50 [5, 14] [µM] | IC50 [6, 15] [µM] | t1/2 human plasma [7] [min] | IC50 [8, 16] [µM] | t1/2 cell homogenates AsPC-1 [9] [min] | t1/2 buffer pH 7.4 [10] [min] | IC50 [5] [µM] | IC50 [6] [µM] | GI50 [11] [µM] | Papp at 2 h, 0.1 mM [12] [×10⁻⁶ cm/s] | IC50 [8] [µM] | effect of verapamil on permeability in Capan-2 cells [13] | Compound | GI50 [1] [µM]
8 | 24.1 ± 2.0 | 250 ± 54 | 49.7 ± 5.6 | 2790 ± 80 | 2280 ± 590 | 72.1 ± 15.0 | 2710 ± 530 | 27.6 ± 5.8 | 85.5 ± 3.2 |  |  |  |  |  |  | NCC(=O)OC[C@H]1O[C@@H](n2cc(F)c(=O)[nH]c2=O)C[C@@H]1O [5′-L-glycyl-floxuridine] | 
9 |  |  |  |  |  |  |  |  |  | 16100 ± 6710 | 8430 ± 2660 | > 4000 | 0.69 ± 0.1 | 6630 ± 1520 |  | O=c1[nH]c(=O)n([C@H]2C[C@H](O)[C@@H](CO)O2)cc1F [floxuridine, 5-fluoro-2′-deoxyuridine, reference compound] | > 4000
10 | 6.3 ± 0.6 | 119 ± 30 | 4.3 ± 0.9 | 790 ± 20 | 780 ± 560 | 9.7 ± 0.8 | 880 ± 220 | 10.2 ± 0.3 | 132.1 ± 10.2 |  |  |  |  |  |  | N[C@@H](Cc1ccccc1)C(=O)NCC(=O)OC[C@H]1O[C@@H](n2cc(F)c(=O)[nH]c2=O)C[C@@H]1O [5′-L-phenylalanyl-L-glycyl-floxuridine, 5′-L-Phenylalanyl-L-glycyl-floxuridine] | 
11 | 3.2 ± 0.2 |  | 4.7 ± 2.1 | 1450 ± 70 | 3510 ± 110 | 82.4 ± 8.7 | 2600 ± 160 | 2.0 ± 0.1 | 83.2 ± 1.7 |  |  |  |  |  |  | CC(C)C[C@H](N)C(=O)OC[C@H]1O[C@@H](n2cc(F)c(=O)[nH]c2=O)C[C@@H]1O [5′-L-leucyl-floxuridine] | 
12 | 9.4 ± 0.5 |  | 5.2 ± 2.4 | 2410 ± 280 | 1880 ± 180 | 131.5 ± 54.1 | 2910 ± 380 | 18.7 ± 6.7 | 304.0 ± 33.3 |  |  |  |  |  |  | CC(C)[C@H](N)C(=O)OC[C@H]1O[C@@H](n2cc(F)c(=O)[nH]c2=O)C[C@@H]1O [5′-L-valyl-floxuridine] | 
13 | 4.1 ± 0.1 | 138 ± 11 | 3.9 ± 1.1 | 340 ± 10 | 3800 ± 600 | 6.7 ± 0.3 | 510 ± 30 | 3.6 ± 0.8 | 23.2 ± 4.1 |  |  |  |  |  |  | CC(C)C[C@H](N)C(=O)NCC(=O)OC[C@H]1O[C@@H](n2cc(F)c(=O)[nH]c2=O)C[C@@H]1O [5′-L-leucyl-L-glycyl-floxuridine, 5′-L-Leucyl-L-glycyl-floxuridine] | 
